Assay results from different studies.
pIC50: −log10 of the molar value.
Effect on: enzyme activity
Action: inhibitor
PIK3CD: Phosphatidylinositol 4,5-bisphosphate 3-kinase catalytic subunit delta isoform (PIK3CD, Homo sapiens, UniProt O00329)
KIT: Mast/stem cell growth factor receptor Kit (KIT, Homo sapiens, UniProt P10721)

For CN(C)C(=O)c1cc2cnc(Nc3cc(C(=O)O)cc(-c4ccc5c(=O)cc(N6CCOCC6)oc5c4)c3)nc2n1C1CCCC1, the pIC50 was 6.14 (PIK3CD; radiometric).
For CCc1nc(C(N)=O)c(Nc2ccc(N3CCC(N4CCN(C)CC4)CC3)c(OC)c2)nc1NC1CCOCC1, the pIC50 was 6.82 (KIT).
CN(C)C(=O)c1cc2cnc(Nc3cncc(-c4ccc5c(=O)cc(N6CCOCC6)oc5c4)c3)nc2n1C1CCCC1 has a pIC50 of 6.86 (PIK3CD; radiometric).
For CN(C)CCNC(=O)c1ccc(-c2nc3ccc4[nH]ncc4c3c3c2CCCC3)c(F)c1, the pIC50 was 6.05 (KIT).
For O=C1Nc2ccc(I)cc2/C1=C/c1cc(Br)c(O)c(Br)c1, the pIC50 was 6.50 (Casein kinase II subunit alpha (CSNK2A1, Homo sapiens, UniProt P68400)).
With COc1cc(N=C2C(=O)Nc3ccccc32)cc(OC)c1 the pIC50 was 7.32 (PIK3CD; ADP detection).
With COc1ccc(-c2cc(=O)c3ccc(Nc4ncc5cc(C(=O)N(C)C)n(C6CCCC6)c5n4)cc3o2)cc1 the pIC50 was 5.01 (PIK3CD; radiometric).
The pIC50 of O=C(NO)c1ccc(Cn2cnc3c(Nc4ccc(Cl)cc4)ncnc32)cc1 is reported as < 4.70 (RAC-beta serine/threonine-protein kinase (AKT2, Homo sapiens, UniProt P31751); radiometric).
O=C1C(=Nc2ccc(Cl)cc2)c2ccccc2N1Cc1ccc([N+](=O)[O-])cc1 gave a pIC50 of 7.52 (PIK3CD; ADP detection).
Cc1n[nH]c2ccc3nc(-c4ccc(C(=O)NCCN(C)C)cc4)c4c(c3c12)CCCC4 gave a pIC50 of 6.68 (KIT).
O=C1C(=Nc2ccc(Cl)cc2Br)c2ccccc2N1Cc1ccc([N+](=O)[O-])cc1 has a pIC50 of 7.29 (PIK3CD; ADP detection).
For CN(C)C(=O)c1cc2cnc(Nc3ccc(-c4ccc5c(=O)cc(N6CCOCC6)oc5c4)cc3)nc2n1C1CCCC1, the pIC50 was 6.05 (PIK3CD; radiometric).
For Cc1cccc(N=C2C(=O)Nc3ccccc32)c1, the pIC50 was 7.05 (PIK3CD; ADP detection).
CN(C)C(=O)c1cc2cnc(Nc3cc(C(F)(F)F)c(-c4cccc5c(=O)cc(N6CCOCC6)oc45)cn3)nc2n1C1CCCC1 has a pIC50 of 7.02 (PIK3CD; radiometric).
The pIC50 of Cc1cccc(N=C2C(=O)N(Cc3ccccc3)c3ccccc32)c1 is reported as 7.66 (PIK3CD; ADP detection).
Cc1n[nH]c2ccc3nc(-c4ccc(C(=O)NCCN(C)C)cc4)c4c(c3c12)CCCCC4 has a pIC50 of 6.48 (KIT).
The pIC50 of O=C1C(=Nc2ccccc2I)c2ccccc2N1Cc1ccc(Br)cc1 is reported as 6.86 (PIK3CD; ADP detection).
Cc1n[nH]c2ccc3nc(-c4ccc(C(=O)NCCN(C)C)cc4F)c4c(c3c12)CCCC4 gave a pIC50 of 6.29 (KIT).
With COc1c(Cl)cccc1Nc1c(-c2ccncc2OC[C@@H]2COCCO2)[nH]c2c1C(=O)NCC2 the pIC50 was 7.86 (Receptor tyrosine-protein kinase erbB-4 (ERBB4, Homo sapiens, UniProt Q15303); TR-FRET).
CN(C)C(=O)c1cc2cnc(Nc3cccc4c(=O)cc(N5CCOCC5)oc34)nc2n1C1CCCC1 gave a pIC50 of < 5.00 (PIK3CD; radiometric).
